ChEMBL document CHEMBL4014329, “Selective Inhibition of Escherichia coli RNA and DNA Topoisomerase I by Hoechst 33258 Derived Mono- and Bisbenzimidazoles” (J Med Chem, 2017)
Converted amounts (≈) assume the structure as drawn. The source made the active and inactive calls. The calls are words filed in the database; no cut-off is given here.

How the values were obtained:
Enterococcus faecalis = test: Antibacterial activity against Enterococcus faecalis ATCC 29212 after 24 hrs by microbroth dilution method; assay type: functional; conditions: ATCC 29212, 24 h
Method in brief: (§1)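 Microbroth dilution per CLSI guidelines. Organisms grown in Mueller−Hinton broth at 37 °C with shaking to log phase, pelleted, resuspended in 0.85% saline to OD625 0.1. Final inoculum 5 × 10^5 CFU/mL; triplicate; 24 h at 37 °C. OD625 read; MIC = lowest concentration completely inhibiting growth versus untreated controls.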

Staphylococcus aureus [1] = test: Antibacterial activity against Staphylococcus aureus ATCC 33591 after 24 hrs by microbroth dilution method; assay type: functional; conditions: ATCC 33591, 24 h; method in brief: as §1
Enterococcus faecium = test: Antibacterial activity against Enterococcus faecium BM4105RF after 24 hrs by microbroth dilution method; assay type: functional
Method in brief: (§2)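 Mueller-Hinton broth cultures grown at 37 °C with shaking to log phase, pelleted, resuspended in 0.85% saline to OD625 0.1. Broth microdilution per CLSI guidelines, final inoculum 5 × 10^5 CFU/mL, in triplicate, 24 h at 37 °C. Growth read as OD625. MIC is the lowest concentration giving complete growth inhibition versus untreated controls.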

Escherichia coli [2] = test: Antibacterial activity against Escherichia coli ATCC 25922 after 24 hrs by microbroth dilution method; assay type: functional; conditions: ATCC 25922, 24 h; method in brief: as §1
Staphylococcus aureus [3] = test: Antibacterial activity against methicillin-resistant Staphylococcus aureus 33591 after 24 hrs by microbroth dilution method; assay type: functional; conditions: Staphylococcus aureus, 33591, 24 h; method in brief: as §2
Citrobacter freundii = test: Antibacterial activity against Citrobacter freundii 4747CFAA after 24 hrs by microbroth dilution method; assay type: functional; method in brief: as §1
Shigella flexneri = test: Antibacterial activity against Shigella flexneri 2457NR517 after 24 hrs by microbroth dilution method; assay type: functional; conditions: 2457NR517, 24 h; method in brief: as §2
Staphylococcus aureus [4] = test: Antibacterial activity against Staphylococcus aureus ATCC 29213 after 24 hrs by microbroth dilution method; assay type: functional; conditions: ATCC 29213, 24 h; method in brief: as §1
[5] = system: Staphylococcus epidermidis; test: Antibacterial activity against Staphylococcus epidermidis ATCC 12384 after 24 hrs by microbroth dilution method; assay type: functional; conditions: ATCC 12384, 24 h; method in brief: as §1
Acinetobacter baumannii = test: Antibacterial activity against Acinetobacter baumannii ATCC 19606 after 24 hrs by microbroth dilution method; assay type: functional; conditions: ATCC 19606 = CIP 70.34 = JCM 6841, 24 h; method in brief: as §1
Staphylococcus aureus [6] = test: Antibacterial activity against methicillin-resistant Staphylococcus aureus A960649 after 24 hrs by microbroth dilution method; assay type: functional; conditions: A960649, 24 h; method in brief: as §2
[7] = Binding affinity to dA60.dT60 B-DNA duplex (unknown origin) assessed as change in melting temperature at 10 uM by UV-vis spectrophotometric analysis
Method in brief: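 UV melting of dA60·dT60 at 1 μM/duplex with compound at 10 μM. Buffer 10 mM sodium cacodylate, 0.1 mM EDTA, 100 mM NaCl, pH 7.0; duplex pre-annealed from 95 °C. Compound stocks in DMSO diluted into buffer. Heating at 0.2 °C/min, monitored at 260 nm, points every 1.0 °C; Tm taken from derivatives.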

[8] = Binding affinity to dA60.dT60 B-DNA duplex (unknown origin) assessed as induction of biphasic transition at <5 uM by UV-vis spectrophotometric analysis
Klebsiella pneumoniae = test: Antibacterial activity against Klebsiella pneumoniae NR15410 after 24 hrs by microbroth dilution method; assay type: functional; conditions: NR15410, 24 h; method in brief: as §1
Enterobacter cloacae = test: Antibacterial activity against Enterobacter cloacae ATCC 13047 after 24 hrs by microbroth dilution method; assay type: functional; conditions: ATCC 13047, 24 h; method in brief: as §1
Escherichia coli [9] = test: Antibacterial activity against Escherichia coli K-12 after 24 hrs by microbroth dilution method; assay type: functional; conditions: K-12, 24 h; method in brief: as §1
Pseudomonas aeruginosa = test: Antibacterial activity against Pseudomonas aeruginosa ATCC 27853 after 24 hrs by microbroth dilution method; assay type: functional; conditions: ATCC 27853, 24 h; method in brief: as §1
Escherichia coli [10] = test: Inhibition of Escherichia coli DNA gyrase using relaxed plasmid pBAD-GFPuv as substrate after 30 mins by agarose gel electrophoresis
Escherichia coli [11] = test: Inhibition of Escherichia coli RNA topoisomerase 1 using circular RNA as substrate up to 50 uM after 1.5 hrs by SDS-PAGE analysis
Method in brief: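 10 nM E. coli topoisomerase I premixed with reaction buffer and inhibitor diluted in DMSO, then circular RNA substrate added; 1.5 h incubation. Stopped with proteinase K/SDS/EDTA buffer. Trefoil RNA knot product separated from circular substrate on 15% TBE−urea gels and detected by phosphorimaging. DMSO-only control included.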

DU-145 = test: Cytotoxicity against human DU145 cells after 48 hrs by SRB assay; assay type: cell-based; conditions: human, du-145, 48 h
Method in brief: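 Cells cultured per ATCC protocols, seeded and grown 24 h (37 °C, 5% CO2), then treated in triplicate at final 20, 10, 5, 2.5, 1.25, 0.625 and 0.0625 μM for 48 h. Fixed with cold TCA (16% final, 4 °C, 1 h), stained with SRB in 1% acetic acid, dye solubilized in 10 mM Tris base, A560 read. IC50 derived; study in duplicate.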

Row | Compound | MIC (Enterococcus faecalis) | MIC (Staphylococcus aureus [1]) | MIC (Enterococcus faecium) | MIC (Escherichia coli [2]) | MIC (Staphylococcus aureus [3]) | MIC (Citrobacter freundii) | MIC (Shigella flexneri) | MIC (Staphylococcus aureus [4]) | MIC [5] | MIC (Acinetobacter baumannii) | MIC (Staphylococcus aureus [6]) | ΔTm [7] | Activity [8] | MIC (Klebsiella pneumoniae) | MIC (Enterobacter cloacae) | MIC (Escherichia coli [9]) | MIC (Pseudomonas aeruginosa) | inhibition (Escherichia coli [10]) | inhibition (Escherichia coli [11]) | Activity (DU-145)
1 | COC(=O)c1cc(N2CCN(C)CC2)cc2[nH]c(-c3ccc(O)cc3)nc12 | 16 to 32 µg/mL (≈ 43.7 to 87.3 µM) | 16 to 32 µg/mL (≈ 43.7 to 87.3 µM) | > 32 µg/mL | 16 µg/mL (≈ 43.7 µM) | > 32 µg/mL | > 32 µg/mL | > 32 µg/mL | 16 to 32 µg/mL (≈ 43.7 to 87.3 µM) | > 32 µg/mL | > 32 µg/mL | > 32 µg/mL | 0 °C | Active | > 32 µg/mL | > 32 µg/mL | 16 µg/mL (≈ 43.7 µM) | 16 µg/mL (≈ 43.7 µM) |  |  | 
2 | CCOc1ccc(-c2nc3ccc(N4CCN(C)CC4)cc3[nH]2)cc1 | 16 µg/mL (≈ 47.6 µM) | 16 to 32 µg/mL (≈ 47.6 to 95.1 µM) | > 32 µg/mL | 16 µg/mL (≈ 47.6 µM) | > 32 µg/mL | > 32 µg/mL | > 32 µg/mL | 16 to 32 µg/mL (≈ 47.6 to 95.1 µM) | > 32 µg/mL | > 32 µg/mL | > 32 µg/mL | 1.7 °C | Active | > 32 µg/mL | > 32 µg/mL | 16 µg/mL (≈ 47.6 µM) | 16 µg/mL (≈ 47.6 µM) |  |  | 
3 | C#CCOc1ccc(-c2nc3ccc(N4CCN(C)CC4)cc3[nH]2)cc1 | 16 to 32 µg/mL (≈ 46.2 to 92.4 µM) | 16 to 32 µg/mL (≈ 46.2 to 92.4 µM) | > 32 µg/mL | 16 µg/mL (≈ 46.2 µM) | > 32 µg/mL | > 32 µg/mL | > 32 µg/mL | ≥ 32 µg/mL | > 32 µg/mL | > 32 µg/mL | > 32 µg/mL | 2.6 °C | Active | > 32 µg/mL | > 32 µg/mL | 16 µg/mL (≈ 46.2 µM) | 16 µg/mL (≈ 46.2 µM) |  |  | 
4 | CN1CCN(c2ccc3nc(-c4ccc(OCCCNC(=O)OC(C)(C)C)cc4)[nH]c3c2)CC1 | 16 to 32 µg/mL (≈ 34.4 to 68.7 µM) | 16 to 32 µg/mL (≈ 34.4 to 68.7 µM) | > 32 µg/mL | 16 µg/mL (≈ 34.4 µM) | > 32 µg/mL | > 32 µg/mL | > 32 µg/mL | 16 to 32 µg/mL (≈ 34.4 to 68.7 µM) | > 32 µg/mL | > 32 µg/mL | > 32 µg/mL | 1 °C | Active | > 32 µg/mL | > 32 µg/mL | 16 µg/mL (≈ 34.4 µM) | 16 µg/mL (≈ 34.4 µM) |  |  | 
5 | C#CCOCCCCOc1ccc(-c2nc3ccc(-c4nc5ccc(N6CCN(C)CC6)cc5[nH]4)cc3[nH]2)cc1 |  |  | 1 to 2 µg/mL (≈ 1.87 to 3.74 µM) | 8 to 16 µg/mL (≈ 15 to 29.9 µM) | 1 µg/mL (≈ 1.87 µM) |  | 4 µg/mL (≈ 7.48 µM) |  | 4 µg/mL (≈ 7.48 µM) | 8 µg/mL (≈ 15 µM) | 1 to 2 µg/mL (≈ 1.87 to 3.74 µM) |  |  | > 32 µg/mL | > 32 µg/mL |  | 16 µg/mL (≈ 29.9 µM) | inactive | inactive | Toxic
6 | CN1CCN(c2ccc3nc(-c4ccc(OCc5cn(CCN=[N+]=[N-])nn5)cc4)[nH]c3c2)CC1 | 16 to 32 µg/mL (≈ 34.9 to 69.8 µM) | 16 to 32 µg/mL (≈ 34.9 to 69.8 µM) | > 32 µg/mL | 16 µg/mL (≈ 34.9 µM) | > 32 µg/mL | > 32 µg/mL | > 32 µg/mL | 16 to 32 µg/mL (≈ 34.9 to 69.8 µM) | > 32 µg/mL | > 32 µg/mL | > 32 µg/mL | 1.2 °C | Active | > 32 µg/mL | > 32 µg/mL | 16 µg/mL (≈ 34.9 µM) | 16 µg/mL (≈ 34.9 µM) |  |  | 
7 | C#Cc1ccc(-c2cn(CCOc3ccc(-c4nc5ccc(N6CCN(C)CC6)cc5[nH]4)cc3)nn2)cc1 | 16 to 32 µg/mL (≈ 31.8 to 63.5 µM) | 16 µg/mL (≈ 31.8 µM) | > 32 µg/mL | 16 µg/mL (≈ 31.8 µM) | > 32 µg/mL | > 32 µg/mL | > 32 µg/mL | 16 to 32 µg/mL (≈ 31.8 to 63.5 µM) | > 32 µg/mL | > 32 µg/mL | > 32 µg/mL | 1.9 °C | Active | > 32 µg/mL | > 32 µg/mL | 16 µg/mL (≈ 31.8 µM) | 16 µg/mL (≈ 31.8 µM) |  |  | 
